Active and inactive are the calls of the source.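 How the source made its calls, unless noted: active means fluorescence slope higher than the sample average by over 3 SD (cut at about -0.22 in these data, passing the limit was not always enough); inactive means the rest.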
Assays:
[1] = inhibitors of TNFa-induced NFkB p65 translocation, primary screen, imaging, HUVEC, MLSMR starter and 10KST1 sets (AID 438;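 active means inhibition above 20% together with a positive visual image hit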;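 further: compound added about 3h40 before a 20 min TNFalpha stimulation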;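 on inhibition: signal is the nuclear over cytoplasmic p65 intensity ratio per well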); conditions: HUVEC TNFa-induced p65 nuclear translocation; cell count: measured here: nuclei count (cytotoxicity indicator), at 2.08 µM; inhibition: at 2 µM, stronger effect = higher value, 0% TNFa-plus-vehicle, 100% no-TNFa wells
[2] = reduction of polyQ htt aggregates in cells – imaging, exon1htt(103Q)mCFP cells, high-content imaging, primary screen (AID 483;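 active means visual image review flags a hit and inhibition of aggregation exceeds 20%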;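 further: compound exposure lasted 3 days before fixation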;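 on nuclei count: percent of the per-plate median nuclei count of sample wells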); conditions: exon1htt(103Q)mCFP cell line, aggregate imaging, at 2 µM; inhibition of aggregation: stronger effect = higher value; nuclei count: measured here: cell count, toxicity
[3] = endothelial E-selectin expression blockers – imaging, HUVEC, immunofluorescence, MLSMR starter and 10KST1 sets, primary screen (AID 487;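 active means visually confirmed hit in the image check and inhibition above 20%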;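 on inhibition: signal is fraction of cell area covered by stained E-selectin grains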;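 on nuclei count: 100% = median nuclei count of all wells on the same plate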); conditions: HUVEC TNFalpha-induced E-selectin immunofluorescence imaging, at 2 µM; inhibition: stronger effect = higher value; nuclei count: measured here: cell number, toxicity
[4] = biological target: Voltage-gated potassium channel subunit beta-2 (Rattus norvegicus) (UniProt P62483); assay: inhibitors of rat Kvbeta2 reductase activity – biochemical, NADPH fluorescence, primary screen (AID 622); conditions: recombinant KvBeta, 4-cyanobenzaldehyde reduction, at 10 µM, stronger effect = higher value;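 further: slope of raw intensity against log time taken from 70 to 1610 s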
Voltage-gated potassium channel subunit beta-2 (Rattus norvegicus), sequence (P62483 whole entry, looked up): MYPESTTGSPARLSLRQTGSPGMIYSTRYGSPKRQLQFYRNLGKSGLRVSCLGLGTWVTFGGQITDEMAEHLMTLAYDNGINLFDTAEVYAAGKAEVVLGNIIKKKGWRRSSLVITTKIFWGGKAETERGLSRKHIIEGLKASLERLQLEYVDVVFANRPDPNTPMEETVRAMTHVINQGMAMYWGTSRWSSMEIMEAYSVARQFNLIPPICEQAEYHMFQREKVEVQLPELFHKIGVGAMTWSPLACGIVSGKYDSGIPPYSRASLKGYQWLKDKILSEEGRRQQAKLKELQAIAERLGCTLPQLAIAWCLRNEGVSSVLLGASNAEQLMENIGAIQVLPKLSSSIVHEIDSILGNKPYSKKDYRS

[5] = biological target: Voltage-gated potassium channel subunit beta-2 (Rattus norvegicus) (UniProt P62483); assay: enhancers of rat Kvbeta2 NADPH turnover – biochemical, NADPH fluorescence, primary screen (AID 623;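 active means NADPH fluorescence slope more negative than the mean of all samples by about 3 SD, 99.7% confidence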;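 further: fluorescence intensity change per second fitted from 20 to 320 s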); conditions: Recombinant KvBeta, NADPH fluorescence decrease slope, 10 min; at 10 µM; stronger effect = lower value
[6] = biological target: Muscarinic acetylcholine receptor M4 (Homo sapiens) (UniProt P08173); assay: M4-linked GIRK flux change, two-sided – cell-based, HEK293 M4/GIRK, thallium flux, BTC-AM, M4 allosteric agonist project, primary screen (AID 625;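 active means fluorescence slope after compound addition differing from the mean of all tested samples at 99.7% confidence, mostly higher but some lower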;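 further: thallium influx through GIRK channels coupled to M4 in HEK293 cells with BTC-AM dye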); conditions: at 10 µM, actives lie on both sides
Muscarinic acetylcholine receptor M4 (Homo sapiens), sequence (P08173 whole entry, looked up): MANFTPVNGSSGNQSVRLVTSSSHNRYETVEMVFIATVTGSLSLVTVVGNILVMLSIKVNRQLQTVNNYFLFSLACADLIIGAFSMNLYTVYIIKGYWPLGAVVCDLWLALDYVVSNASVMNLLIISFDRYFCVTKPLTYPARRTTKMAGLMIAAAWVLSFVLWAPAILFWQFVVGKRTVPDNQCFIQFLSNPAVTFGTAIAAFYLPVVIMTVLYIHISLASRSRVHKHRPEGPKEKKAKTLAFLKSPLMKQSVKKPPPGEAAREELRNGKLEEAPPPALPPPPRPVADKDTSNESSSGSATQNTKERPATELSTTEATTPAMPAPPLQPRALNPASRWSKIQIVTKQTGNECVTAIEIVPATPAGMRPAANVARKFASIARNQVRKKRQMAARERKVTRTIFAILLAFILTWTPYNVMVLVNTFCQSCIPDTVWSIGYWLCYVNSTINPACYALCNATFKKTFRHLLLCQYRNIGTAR
Procedure, shortened: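 Material: HEK293 cells with M4 receptor and GIRK channels; Times: cells overnight at 37 °C, BTC-AM loading 1 h, reads 2 min total; Technique: kinetic BTC-AM fluorescence sampled at 1 Hz, 10 s pre-addition baseline; Read-out basis: slope over 15–24 s of trace normalized to starting intensity; Controls: carbachol positive, DMSO negative.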

[7] = blockers of RIG-like receptor reporter activation – cell-based, Sendai virus stimulus, luciferase, 10K MLSCN set, TLR/RLR signaling modifier project, primary screen (AID 602276;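 active means inhibition at or above 50% at 10 µM; inactive means inhibition below 50%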;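 further: firefly luciferase from ISG56 promoter only with Renilla not read in this screen; 0% = Sendai virus plus DMSO and 100% = medium plus DMSO without virus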); conditions: HEK293 RL24 IRF3 luciferase reporter, at 10 µM, stronger effect = higher value
[8] = TLR3 IRF3 reporter activation blockers – cell-based, poly I:C stimulus, luciferase, 10K MLSCN set, primary screen (AID 602277;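 active means inhibition of the reporter signal at or above 50%; inactive means inhibition below 50%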); conditions: HEK293-TLR3 RL24 IRF3 luciferase reporter, at 10 µM, stronger effect = higher value

Row | SMILES | cell count [1] | inhibition [1] | inhibition of aggregation [2] | nuclei count [2] | inhibition [3] | nuclei count [3] | fluorescence slope [4] | NADPH fluorescence slope [5] | fluorescence slope [6] | inhibition [7] | inhibition [8]
1 | CCCCC(NC(C)=O)c1nc2ccccc2n1CCC (stereo not given) | 294 | -3.7% (inactive) | 24.6% (inactive) | 82.4% | 37.8% (inactive) | 94.3% | -0.454 (inactive) | -2.6e-05 (inactive) | 0.00541 (inactive) | 22.7% (inactive) | 16.8% (inactive)
2 | COC(=O)COc1nc(C)c(Br)c(OC)n1 | 367 | 2.4% (inactive) | -14% (inactive) | 96.9% | -89.5% (inactive) | 110% | -0.615 (inactive) | -1.6e-05 (inactive) | 0.00344 (inactive) | 15.8% (inactive) | 17.1% (inactive)
3 | CN(C)C(=O)CSc1nnc([C@H](Cc2c[nH]c3ccccc23)NC(=O)OC(C)(C)C)o1 | 375 | 2.2% (inactive) | -9.3% (inactive) | 108% | -35.8% (inactive) | 112% | -0.634 (inactive) | -2.1e-05 (inactive) | 0.00313 (inactive) | 18.2% (inactive) | 23.4% (inactive)
4 | COc1cccc(OC)c1C(=O)N1CCN(S(=O)(=O)c2ccccc2)CC1 | 437 | 1.4% (inactive) | -1.7% (inactive) | 105% | -13.1% (inactive) | 102% | -0.531 (inactive) | -6.4e-05 (inactive) | 0.00446 (inactive) | -2.45% (inactive) | 19.4% (inactive)
5 | Cc1ccc(S(=O)(=O)CCc2nnc(NC(=O)c3cnccn3)s2)cc1 | 578 | -46.9% (inactive) | -22.9% (inactive) | 116% | -82.9% (inactive) | 117% | -0.407 (inactive) | -8.1e-06 (inactive) | 0.00653 (inactive) | 10.8% (inactive) | 22.5% (inactive)
6 | CCOC(=O)c1[nH]c(C)c(C(=O)Nc2ccc(C)c(Cl)c2)c1C | 661 | 0.3% (inactive) | -3.4% (inactive) | 97.4% | -7.5% (inactive) | 96.5% | -0.446 (inactive) | 1.5e-05 (inactive) | 0.00769 (inactive) | 11.7% (inactive) | 11.2% (inactive)
7 | COc1cc(OC)cc(C(=O)NCCN2CCOCC2)c1 | 633 | -11.2% (inactive) | -0.4% (inactive) | 94.3% | -24.5% (inactive) | 108% | -0.573 (inactive) | 1.5e-05 (inactive) | 0.00526 (inactive) | 7.36% (inactive) | 9.91% (inactive)
8 | CC(C)CCn1c(N)c(S(=O)(=O)c2cccs2)c2nc3ccccc3nc21 | 652 | 2% (inactive) | 0% (inactive) | 105% | -67.7% (inactive) | 124% | -0.398 (inactive) | 1.8e-05 (inactive) | 0.00628 (inactive) | 8.07% (inactive) | -1.32% (inactive)
9 | CCOC(=O)c1c(C)oc2ccc(OCC(=O)N(CC)CC)cc12 | 422 | -1.7% (inactive) | -2.3% (inactive) | 95.5% | -63% (inactive) | 104% | -0.449 (inactive) | -1.9e-05 (inactive) | 0.00589 (inactive) | 8.2% (inactive) | 7.27% (inactive)
10 | Cc1ccc2ncnc(NCCCN3CCOCC3)c2c1 | 339 | -0.6% (inactive) | 4.8% (inactive) | 101% | -25.5% (inactive) | 115% | -0.484 (inactive) | -0.000336 (inactive) | 0.00376 (inactive) | -18.7% (inactive) | -21.1% (inactive)
11 | CCOC(=O)N1CCC(NC(=O)c2ccc3c(c2)N(C)CCS3)CC1 | 368 | -0.7% (inactive) | 17.8% (inactive) | 113% | -131% (inactive) | 126% | -0.0303 (active) | 1.7e-06 (inactive) | 0.00744 (inactive) | 13% (inactive) | 21.9% (inactive)
12 | Cc1ccc(C(=O)OCC(=O)c2ccc(Cl)s2)s1 | 654 | -24.7% (inactive) | 10.6% (inactive) | 86% | -13.1% (inactive) | 121% | -0.454 (inactive) | 0.000104 (inactive) | 0.00572 (inactive) | -26% (inactive) | -58% (inactive)
13 | O=C1CC(N2CCOCC2)C(=O)N1c1ccc2c(c1)OCO2 (stereo not given) | 459 | 7.5% (inactive) | -9.9% (inactive) | 105% | -175% (inactive) | 120% | -0.574 (inactive) | -3.1e-05 (inactive) | 0.00505 (inactive) | 4.21% (inactive) | 10.1% (inactive)
14 | N#C/C(C(=O)c1ccccc1)=C1/CCCN1 | 328 | 0.4% (inactive) | -10.6% (inactive) | 109% | -66.4% (inactive) | 134% | -0.567 (inactive) | -5.4e-05 (inactive) | 0.00513 (inactive) | 4.87% (inactive) | -17.4% (inactive)
15 | O=C(C1CCN(S(=O)(=O)c2cccnc2)CC1)N1CCN(c2ccc(Cl)cc2)CC1 | 447 | -1.6% (inactive) | 11.5% (inactive) | 109% | -26.1% (inactive) | 100% | -0.447 (inactive) | 3.3e-05 (inactive) | 0.00572 (inactive) | 7.3% (inactive) | -25.5% (inactive)

— PubChem BioAssay
